pIC50: −log10 of the molar value. Active and inactive are the calls of the source. No cut-off for these calls is given here.
Columns and labels:
[1] = nOctanol-phosphate buffer partition coefficient, log D of the compound at pH 7.4 incubated for 3 hrs in dark condition by fluorimeter; assay type: physicochemical; settings: octanol/water, pH 7.4, 3 h
Tubulin (Sus scrofa) [2] = biological target: T1, Tubulin (Sus scrofa) (UniProt P02554+P02550); assay: Induction of porcine brain tubulin polymerization at 3 uM after 40 mins by fluorescence analysis in presence of GTP
Outline: (§1)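 Fluorescence-based tubulin polymerization kit. Compound in DMSO diluted with water, then combined with tubulin and GTP in buffer at 37 °C. Fluorescence (excitation 360 nm, emission 450 nm) read every 2 min for 1 h.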

Tubulin (Sus scrofa) [3] = biological target: T1, Tubulin (Sus scrofa); assay: Induction of porcine brain tubulin polymerization at 30 uM measured every 2 mins for 1 hr by fluorescence analysis in presence of GTP; outline: as §1
[4] = Drug uptake in nucleus of human SKOV3 cells at 0.5 uM after 23 hrs by tubulin tracker green fluorescent dye based confocal microscopy; assay type: ADME, cell-based; settings: sk-ov-3, 23 h
Outline: (§2)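 SKOV-3 cells grown in α-MEM with 10% bovine growth serum, 2 mM L-glutamine, penicillin/streptomycin and fungizone were seeded on coverslips, cultured 24 h, then exposed to prodrug at 500 nM for 24 h under minimal light. Tubulin tracker green, 1 µM final in HBSS, added 45-60 min at 37 °C, then washed. Confocal imaging: tracker excitation 488 nm/emission 500-550 nm, prodrug excitation 633 nm/emission 650-800 nm, three random fields per treatment.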

[5] = Dark cytotoxicity against human SKOV3 cells assessed as cell viability after 72 hrs by MTT assay; assay type: cell-based; settings: SK-OV-3, 72 h
Outline: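 SKOV-3 cells seeded at 5000/well, incubated 24 h, then treated from 2 mM DMSO stocks diluted in medium to final concentrations; kept in the dark 72 h. MTT ([…]) added, formazan dissolved in DMSO, absorbance 570 nm minus 650 nm background; viability as percentage of untreated wells.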

[6] = Photocytotoxicity against human SKOV3 cells assessed as cell viability incubated for 24 hrs under dark conditions followed by 5.6 mW/cm2 of laser illumination for 30 mins measured after 72 hrs by MTT assay; assay type: functional, cell-based; settings: SK-OV-3
Outline: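 SKOV-3 cells (5000/well) dosed from 2 mM DMSO stocks diluted in medium; after 24 h dark incubation, plates illuminated uncovered on orbital shaker with 690 nm diode laser, 5.6 mW/cm² for 30 min (10 J/cm²). Incubated a further 72 h, then MTT read at 570 nm with 650 nm background; viability as percentage of untreated controls.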

[7] = Drug degradation in complete medium at 10 uM after 96 hrs by HPLC analysis under dark conditions
[8] = Retention time of the compound at 10 uM by HPLC analysis; assay type: physicochemical
Outline: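 Complete medium containing 10 µM compound held at 37 °C in the dark. Samples were extracted into dichloromethane, dried, and taken up in 5% DMSO in ACN. Isocratic HPLC with 90% ACN/10% 10 mM ammonium acetate at 0.5 mL/min; detection by diode array at 675 nm.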

[9] = Ratio of compound IC50 to PTX IC50 for dark cytotoxicity against human SKOV3 cells; assay type: cell-based, SK-OV-3; settings: read-out: Ratio IC50
[10] = Ratio of photocytotoxic IC50 for human SKOV3 cells measured after drug wash out to photocytotoxic IC50 for human SKOV3 cells measured before drug wash out; assay type: functional, SK-OV-3
Tubulin (Sus scrofa) [11] = biological target: T1, Tubulin (Sus scrofa); assay: Induction of porcine brain tubulin polymerization at 1.5 uM irradiated with 5.6 mW/cm2 of far-red light for 30 mins measured every 2 mins for 1 hr by fluorescence analysis
[12] = Drug uptake in cytosol of human SKOV3 cells at 0.5 uM after 23 hrs by tubulin tracker green fluorescent dye based confocal microscopy; assay type: ADME, cell-based, SK-OV-3; outline: as §2
[13] = Photocytotoxicity against human SKOV3 cells assessed as cell viability incubated for 24 hrs under dark conditions followed by 5.6 mW/cm2 of laser illumination for 30 mins measured 72 hrs post drug wash out by MTT assay; assay type: functional, cell-based; settings: SK-OV-3
Outline: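 SKOV-3 cells (5000/well) held 24 h in the dark with drug, illuminated at 690 nm, 5.6 mW/cm², 30 min (10 J/cm²). Medium then replaced with fresh medium to remove released material, followed by 72 h incubation and MTT readout (570 nm, 650 nm background), viability relative to untreated wells.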

[14] = Drug degradation […] at 10 uM after 24 hrs by HPLC analysis under dark conditions; assay type: physicochemical; settings: read-out: Drug degradation
Outline: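 10 μM solution in complete cell culture medium, made from DMSO stock, kept at 37 °C in the dark. Aliquots taken at 0, 2, 24, 48, 96 and 168 h, extracted with dichloromethane, reconstituted in 5% DMSO in ACN. Analysed by isocratic HPLC (90% ACN/10% 10 mM ammonium acetate, 0.5 mL/min); remaining percentage versus t = 0, three experiments.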

[15] = Retention time of the compound in DMSO treated with (Pc-(L-PTX)2) by mass spectroscopy/HPLC analysis; assay type: physicochemical

T1 sequence (P02550 whole entry, looked up): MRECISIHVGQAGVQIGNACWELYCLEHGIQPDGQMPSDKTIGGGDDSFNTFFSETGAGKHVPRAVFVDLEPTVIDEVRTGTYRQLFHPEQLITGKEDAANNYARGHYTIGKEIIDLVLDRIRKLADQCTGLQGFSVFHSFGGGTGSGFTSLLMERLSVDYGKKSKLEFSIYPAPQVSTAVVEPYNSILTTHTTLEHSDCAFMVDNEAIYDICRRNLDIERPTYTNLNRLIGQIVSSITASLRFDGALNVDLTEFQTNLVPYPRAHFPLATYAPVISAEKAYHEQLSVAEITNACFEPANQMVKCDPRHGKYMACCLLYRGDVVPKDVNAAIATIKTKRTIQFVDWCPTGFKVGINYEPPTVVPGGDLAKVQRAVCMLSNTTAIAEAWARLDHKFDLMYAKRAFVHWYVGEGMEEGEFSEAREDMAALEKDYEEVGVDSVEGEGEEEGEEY
T1 sequence (P02554 whole entry, looked up): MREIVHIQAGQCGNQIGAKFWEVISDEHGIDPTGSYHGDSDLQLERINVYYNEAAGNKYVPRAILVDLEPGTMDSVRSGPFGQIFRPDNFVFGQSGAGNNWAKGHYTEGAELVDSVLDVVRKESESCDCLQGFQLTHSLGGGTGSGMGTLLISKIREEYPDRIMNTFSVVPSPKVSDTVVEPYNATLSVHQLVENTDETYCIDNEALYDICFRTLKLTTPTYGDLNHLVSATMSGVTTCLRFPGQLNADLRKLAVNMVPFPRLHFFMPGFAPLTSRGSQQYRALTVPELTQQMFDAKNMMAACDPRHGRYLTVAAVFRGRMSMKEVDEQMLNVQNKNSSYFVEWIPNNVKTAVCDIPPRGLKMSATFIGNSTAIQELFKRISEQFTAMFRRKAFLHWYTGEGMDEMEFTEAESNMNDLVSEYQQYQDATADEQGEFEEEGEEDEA

| Structure (SMILES) | logD [1] | Activity (Tubulin (Sus scrofa) [2]) | Activity (Tubulin (Sus scrofa) [3]) | Drug uptake [4] | pIC50 [5] | pIC50 [6] | degraded at 96 h, 10 µM [7] | Retention_time [8] | selectivity ratio [9] | Ratio IC50 [10] | Activity (Tubulin (Sus scrofa) [11]) | Drug uptake [12] | pIC50 [13] | degraded at 24 h, 10 µM [14] | Retention_time [15] |
| --- | --- | --- | --- | --- | --- | --- | --- | --- | --- | --- | --- | --- | --- | --- | --- |
| CC(=O)O[C@H]1C(=O)[C@@]2(C)[C@H](O)C[C@@H]3OC[C@]3(OC(C)=O)[C@@H]2[C@@H](OC(=O)c2ccccc2)[C@]2(O)C[C@@H](OC(=O)[C@@H](OC(=O)CCC(=O)N3CCN(CCO[Si]4(OCCN5CCN(C(=O)CCC(=O)O[C@@H](C(=O)O[C@@H]6C[C@@]7(O)[C@H](OC(=O)c8ccccc8)[C@H]8[C@@]9(OC(C)=O)CO[C@H]9C[C@@H](O)[C@]8(C)C(=O)[C@H](OC(C)=O)C(=C6C)C7(C)C)[C@H](NC(=O)c6ccccc6)c6ccccc6)CC5)n5c6c7ccccc7c5/N=C5N=C(/N=c7/c8ccccc8/c(n74)=N/C4=NC(=N\6)/c6ccccc64)c4ccccc4\5)CC3)[C@H](NC(=O)c3ccccc3)c3ccccc3)C(C)=C1C2(C)C (some centres undefined) | > 3.1 | inactive | inactive | Not Active | 5.89 | 7.62 | 14% | 21 min | 270 | 2 | inactive | Active | 7.28 | 4% | – |
| CC(=O)O[C@H]1C(=O)[C@@]2(C)[C@H]([C@H](OC(=O)c3ccccc3)[C@]3(O)C[C@H](OC(=O)[C@H](OC(=O)/C=C/N4CCN(CCO[Si]5(OCCN6CCN(/C=C/C(=O)O[C@@H](C(=O)O[C@H]7C[C@@]8(O)[C@@H](OC(=O)c9ccccc9)[C@@H]9[C@]%10(OC(C)=O)CO[C@@H]%10C[C@H](O)[C@@]9(C)C(=O)[C@H](OC(C)=O)C(=C7C)C8(C)C)[C@@H](NC(=O)c7ccccc7)c7ccccc7)CC6)n6c7c8ccccc8c6/N=C6N=C(/N=c8/c9ccccc9/c(n85)=N/C5=NC(=N\7)/c7ccccc75)c5ccccc5\6)CC4)[C@@H](NC(=O)c4ccccc4)c4ccccc4)C(C)=C1C3(C)C)[C@]1(OC(C)=O)CO[C@@H]1C[C@@H]2O | > 3.1 | inactive | inactive | Not Active | 6.04 | 8.41 | < 7% | 32 min | 190 | 23 | Active | Active | 7.05 | – | – |
| CC(=O)O[C@H]1C(=O)[C@@]2(C)[C@H]([C@H](OC(=O)c3ccccc3)[C@]3(O)C[C@H](OC(=O)[C@H](O)[C@@H](NC(=O)c4ccccc4)c4ccccc4)C(C)=C1C3(C)C)[C@]1(OC(C)=O)CO[C@@H]1C[C@@H]2O [PACLITAXEL] | – | – | – | – | 8.33 | – | – | – | – | – | – | – | – | – | 11 min |

Reference: ChEMBL document CHEMBL3804770 (J Med Chem, 2016)
